Test results taken from ChEMBL document CHEMBL3124806, “Imidazopyridine-fused [1,3]-diazepinones: synthesis and antiproliferative activity” (Eur J Med Chem, 2014).

Legend:
Type in all cases: functional
SF-539 = assay: Cytotoxicity against human SF539 cells assessed as cell growth at 10 uM after 48 hrs by SRB assay relative to untreated control; details: SF-539, 48 h, read-out: Activity
Procedure, shortened: (§1)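 NCI-60 one-dose screen: each agent added at 10 µM, cultures incubated 48 h. Endpoint by sulforhodamine B protein-binding dye read spectrophotometrically; growth expressed as percent of untreated control cells.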

MCF7 = assay: Cytotoxicity against human MCF7 cells assessed as cell growth at 10 uM after 48 hrs by SRB assay relative to untreated control; details: MCF7, 48 h, read-out: Activity
Procedure, shortened: (§2)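 NCI-60 panel screen at a single concentration of 10 μM with 48 h incubation. Cell density measured by sulforhodamine B protein-binding dye and read spectrophotometrically. Growth expressed as percent of untreated control cells.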

Malme-3M = assay: Cytotoxicity against human MALME-3M cells assessed as cell growth at 10 uM after 48 hrs by SRB assay relative to untreated control; details: read-out: Activity; procedure, shortened: as §2
ACHN = assay: Cytotoxicity against human ACHN cells assessed as cell growth at 10 uM after 48 hrs by SRB assay relative to untreated control; details: read-out: Activity; procedure, shortened: as §2
HCT-15 = assay: Cytotoxicity against human HCT15 cells assessed as cell growth at 10 uM after 48 hrs by SRB assay relative to untreated control; details: HCT-15, 48 h, read-out: Activity; procedure, shortened: as §2
SK-MEL-2 = assay: Cytotoxicity against human SK-MEL-2 cells assessed as cell growth at 10 uM after 48 hrs by SRB assay relative to untreated control; details: SK-MEL-2, 48 h, read-out: Activity; procedure, shortened: as §1
NCI-H522 = assay: Cytotoxicity against human NCI-H522 cells assessed as cell growth at 10 uM after 48 hrs by SRB assay relative to untreated control; details: NCI-H522, 48 h, read-out: Activity; procedure, shortened: as §1
M14 = assay: Cytotoxicity against human M14 cells assessed as cell growth at 10 uM after 48 hrs by SRB assay relative to untreated control; details: M14, 48 h, read-out: Activity; procedure, shortened: as §2
CCRF-CEM = assay: Cytotoxicity against human CCRF-CEM cells assessed as cell growth at 10 uM after 48 hrs by SRB assay relative to untreated control; details: read-out: Activity; procedure, shortened: as §2
A549 = assay: Cytotoxicity against human A549 cells assessed as cell growth at 10 uM after 48 hrs by SRB assay relative to untreated control; details: A549, 48 h, read-out: Activity; procedure, shortened: as §2
BT-549 = assay: Cytotoxicity against human BT549 cells assessed as cell growth at 10 uM after 48 hrs by SRB assay relative to untreated control; details: BT-549, 48 h, read-out: Activity; procedure, shortened: as §2
NCI-H23 = assay: Cytotoxicity against human NCI-H23 cells assessed as cell growth at 10 uM after 48 hrs by SRB assay relative to untreated control; details: NCI-H23, 48 h, read-out: Activity; procedure, shortened: as §1
SK-OV-3 = assay: Cytotoxicity against human SKOV3 cells assessed as cell growth at 10 uM after 48 hrs by SRB assay relative to untreated control; details: SK-OV-3, 48 h, read-out: Activity
Procedure, shortened: (§3)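 NCI-60 single-dose screen. Compounds were added to the cultures at 10 μM and incubated for 48 h. The end point was sulforhodamine B protein staining read spectrophotometrically. Growth is reported as percent of untreated control cells.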

HT-29 = assay: Cytotoxicity against human HT-29 cells assessed as cell growth at 10 uM after 48 hrs by SRB assay relative to untreated control; details: HT-29, 48 h, read-out: Activity; procedure, shortened: as §2
[1] = Cytotoxicity against human Hs578T cells assessed as cell growth at 10 uM after 48 hrs by SRB assay relative to untreated control; details: Hs-578T, read-out: Activity; procedure, shortened: as §2
[2] = Cytotoxicity against human NCI-ADR-RES cells assessed as cell growth at 10 uM after 48 hrs by SRB assay relative to untreated control; details: read-out: Activity; procedure, shortened: as §1
[3] = Cytotoxicity against human OVCAR5 cells assessed as cell growth at 10 uM after 48 hrs by SRB assay relative to untreated control; details: OVCAR-5, 48 h, read-out: Activity; procedure, shortened: as §1
U-251 = assay: Cytotoxicity against human U251 cells assessed as cell growth at 10 uM after 48 hrs by SRB assay relative to untreated control; details: U-251, 48 h, read-out: Activity; procedure, shortened: as §3
SK-MEL-5 = assay: Cytotoxicity against human SK-MEL-5 cells assessed as cell growth at 10 uM after 48 hrs by SRB assay relative to untreated control; details: SK-MEL-5, 48 h, read-out: Activity; procedure, shortened: as §3
UACC-62 = assay: Cytotoxicity against human UACC62 cells assessed as cell growth at 10 uM after 48 hrs by SRB assay relative to untreated control; details: UACC-62, 48 h, read-out: Activity; procedure, shortened: as §3
SNB-19 = assay: Cytotoxicity against human SNB19 cells assessed as cell growth at 10 uM after 48 hrs by SRB assay relative to untreated control; details: SNB-19, 48 h, read-out: Activity; procedure, shortened: as §3
T47D = assay: Cytotoxicity against human T47D cells assessed as cell growth at 10 uM after 48 hrs by SRB assay relative to untreated control; details: read-out: Activity; procedure, shortened: as §3
SN12C = assay: Cytotoxicity against human SN12C cells assessed as cell growth at 10 uM after 48 hrs by SRB assay relative to untreated control; details: read-out: Activity; procedure, shortened: as §3
NCI-H322M = assay: Cytotoxicity against human NCI-H322M cells assessed as cell growth at 10 uM after 48 hrs by SRB assay relative to untreated control; details: read-out: Activity; procedure, shortened: as §1
MDA-MB-468 = assay: Cytotoxicity against human MDA-MB-468 cells assessed as cell growth at 10 uM after 48 hrs by SRB assay relative to untreated control; details: MDA-MB-468, 48 h, read-out: Activity; procedure, shortened: as §1
786-0 = assay: Cytotoxicity against human […] cells assessed as cell growth at 10 uM after 48 hrs by SRB assay relative to untreated control; details: 786-0, 48 h, read-out: Activity; procedure, shortened: as §2
MOLT-4 = assay: Cytotoxicity against human MOLT4 cells assessed as cell growth at 10 uM after 48 hrs by SRB assay relative to untreated control; details: MOLT-4, 48 h, read-out: Activity; procedure, shortened: as §1
HL-60(TB) = assay: Cytotoxicity against human HL-60(TB) cells assessed as cell growth at 10 uM after 48 hrs by SRB assay relative to untreated control; details: HL-60, 48 h, read-out: Activity
Procedure, shortened: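 NCI-60 human tumour cell line panel; a single 10 µM concentration was added to the cultures and incubated 48 h. Endpoint was sulforhodamine B protein-binding dye read spectrophotometrically, with growth reported as percent of untreated control cells.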

Row | Structure (SMILES) | growth at 10 µM (SF-539) [%] | growth at 10 µM (MCF7) [%] | growth at 10 µM (Malme-3M) [%] | growth at 10 µM (ACHN) [%] | growth at 10 µM (HCT-15) [%] | growth at 10 µM (SK-MEL-2) [%] | growth at 10 µM (NCI-H522) [%] | growth at 10 µM (M14) [%] | growth at 10 µM (CCRF-CEM) [%] | growth at 10 µM (A549) [%] | growth at 10 µM (BT-549) [%] | growth at 10 µM (NCI-H23) [%] | growth at 10 µM (SK-OV-3) [%] | growth at 10 µM (HT-29) [%] | growth at 10 µM [1] [%] | growth at 10 µM [2] [%] | growth at 10 µM [3] [%] | growth at 10 µM (U-251) [%] | growth at 10 µM (SK-MEL-5) [%] | growth at 10 µM (UACC-62) [%] | further results
1 | COc1ccc(C2=Nc3nc4ccccn4c3C(=O)[C@H](Cc3ccccc3)N2)cc1 | 97.2 | 90.1 | 97.6 | 101 | 101 | 106 | 94.7 | 98.3 | 99.4 | 109 | 85.3 | 92 | 110 | 117 | 96.4 | 89.2 | 107 | 95.3 | 104 | 99.5 | growth at 10 µM (SNB-19): 103%; growth at 10 µM (T47D): 98.8%; growth at 10 µM (SN12C): 113%; growth at 10 µM (NCI-H322M): 106%; growth at 10 µM (MDA-MB-468): 98.5%; growth at 10 µM (786-0): 101%; growth at 10 µM (MOLT-4): 113%
2 | O=C1Nc2nc3ccccn3c2C(=O)[C@H](Cc2ccccc2)N1 | 95.9 | 95.7 | 93.2 | 97 | 94.6 | 113 | 94 | 93 | 113 | 98.6 | 96.9 | 101 | 112 | 106 | 102 | 98.7 | 95 | 93.2 | 97.2 | 104 | growth at 10 µM (HL-60(TB)): 116%; growth at 10 µM (SNB-19): 103%; growth at 10 µM (T47D): 103%; growth at 10 µM (SN12C): 105%; growth at 10 µM (NCI-H322M): 103%; growth at 10 µM (MDA-MB-468): 98.4%; growth at 10 µM (786-0): 99.2%; growth at 10 µM (MOLT-4): 110%
3 | Cc1ccc(C2=Nc3nc4ccccn4c3C(=O)[C@@H]3CCCN23)cc1 | 92.5 | 89 | 102 | 93.9 | 95.3 | 105 | 102 | 94.8 | 50.2 | 92.7 | 94.2 | 92 | 106 | 101 | 94 | 94.9 | 91.1 | 99.1 | 92.5 | 101 | growth at 10 µM (HL-60(TB)): 125%; growth at 10 µM (SNB-19): 92.2%; growth at 10 µM (T47D): 89.8%; growth at 10 µM (SN12C): 101%; growth at 10 µM (NCI-H322M): 104%; growth at 10 µM (MDA-MB-468): 94.8%; growth at 10 µM (786-0): 98.1%; growth at 10 µM (MOLT-4): 92.4%
4 | Cc1ccc(C2=Nc3nc4ccccn4c3C(=O)[C@H](Cc3ccccc3)N2)cc1 | 98.8 | 76.2 | 99.9 | 92.1 | 78 | 105 | 98.1 | 97.7 | 103 | 94.9 | 88.3 | 82.5 | 109 | 114 | 96.2 | 87.1 | 99.2 | 99.3 | 86.5 | 93.2 | growth at 10 µM (HL-60(TB)): 116%; growth at 10 µM (SNB-19): 96.4%; growth at 10 µM (T47D): 96.5%; growth at 10 µM (SN12C): 104%; growth at 10 µM (NCI-H322M): 104%; growth at 10 µM (MDA-MB-468): 84.5%; growth at 10 µM (786-0): 106%; growth at 10 µM (MOLT-4): 92.8%
5 | O=C1c2c(nc3ccccn23)NC(=O)N2CCC[C@@H]12 | 91.7 | 99.9 | 93.1 | 101 | 99.9 | 107 | 106 | 94.8 | 102 | 98 | 82.8 | 98.5 | 99.7 | 106 | 94.6 | 100 | 101 | 95.8 | 99.5 | 104 | growth at 10 µM (SNB-19): 104%; growth at 10 µM (T47D): 92.8%; growth at 10 µM (SN12C): 106%; growth at 10 µM (NCI-H322M): 106%; growth at 10 µM (MDA-MB-468): 93.5%; growth at 10 µM (786-0): 98.6%; growth at 10 µM (MOLT-4): 120%
